The results in this text go back to ChEMBL document CHEMBL3286275, “Identification of 1-{2-[4-chloro-1'-(2,2-dimethylpropyl)-7-hydroxy-1,2-dihydrospiro[indole-3,4'-piperidine]-1-yl]phenyl}-3-{5-chloro-[1,3]thiazolo[5,4-b]pyridin-2-yl}urea, a potent, efficacious and orally bioavailable P2Y(1) antagonist as an antiplatelet agent” (Bioorg Med Chem Lett, 2014).

A word on the IC50: it is the concentration needed to halve the response being measured. For orientation: Ki means a measure of affinity in units of concentration, obtained from inhibition or displacement. What is called solubility is how much of the substance goes into solution per volume.

For series [1], the system named is Liver microsome. Put plainly: Metabolic stability in rat liver microsomes assessed as compound remaining. The series is classed as ADME. Summed up: (§1)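 Liver microsome stability: percent of compound remaining after incubation with […] (3 µM microsomes in some cases).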
The test system of series [2] is Liver microsome. Put plainly: Metabolic stability in human liver microsomes assessed as compound remaining. The series is classed as ADME. Summed up:
as §1
(Microsomes from liver hold many membrane-bound enzymes, among them those of drug oxidation.)

Another series deals with Platelet. In words: Inhibition of ADP-induced platelet aggregation in platelet-rich human plasma. In kind it is functional. Summed up: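 Human platelet-rich plasma; aggregation triggered by 10 µM ADP; IC50 determined.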
The target in series [3] is T1, P2Y purinoceptor 1 (Homo sapiens, UniProt P47900). Put plainly: Antagonist activity at P2Y1 receptor in human platelets by FLIPR assay in presence of 2-methylthio-ADP. Summed up: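 Washed human platelets with endogenous P2Y1; calcium signalling read by FLIPR with reduced protein (~0.1% BSA); agonist 2-methylthio-ADP at 1 µM; IC50 given as mean ± SD.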
Series [4] concerns the target T1, P2Y purinoceptor 1. Put plainly: Binding affinity to P2Y1 receptor in human platelets.
The subject of series [5] is Liver microsome. Put plainly: Metabolic stability in human liver microsomes assessed as GSH adduct formation. In kind it is ADME. Summed up: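 Human liver microsomes incubated with glutathione to detect reactive intermediates; GSH adduct (M+GSH) measured as percent.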
Series [6] can be described thus: Aqueous solubility of the compound at pH 6.5. The series is classed as physicochemical. The conditions noted are these: aqueous medium. Summed up: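 Aqueous solubility taken on crystalline material: free base at pH 6.5, mono-methanesulfonic acid salt at pH 3.9.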
In series [7] the test system is Rattus norvegicus. Put plainly: Toxicity in rat assessed as prolongation of mesentric bleeding time at 10 mg/kg, po relative to control. More on the design: dose 10 mg/kg, route oral. The series is classed as organism-based. The conditions noted are these: in vivo. Summed up: (§2)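 Pentobarbital-anesthetized rats dosed by oral gavage 1 h before bleeding-time induction. Vehicle was 1 ml/kg of 10% N,N-dimethylacetamide/90% dextrose 5% water, and compound was given at 0.3, 1, 3 and 10 mg/kg. Cuticle and mesenteric bleeding times were measured and expressed as fold prolongation relative to vehicle. Group sizes were indicated per group.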

For series [8], the system named is Rattus norvegicus. In words: Toxicity in rat assessed as prolongation of cuticle bleeding time at 10 mg/kg, po relative to control. Conditions: in vivo. The series is classed as organism-based. Set-up: dose 10 mg/kg, route oral. Summed up:
as §2

The test system of series [9] is Rattus norvegicus. In words: Antithrombotic activity in pentobarbital anesthetized rat assessed as reduction in FeCl2-induced thrombus weight at 10 mg/kg, po administered 1 hr prior to FeCl2 challenge. Set-up: scale not given: the % may be the effect or the level left. In kind it is functional. Summed up: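 Pentobarbital-anesthetized rats; vehicle (1 ml/kg of 10% N,N-dimethylacetamide/90% dextrose 5% water) or 0.3, 1, 3, 10 mg/kg by oral gavage 1 h before FeCl2-induced carotid thrombosis or cuticle/mesenteric bleeding time. End points were thrombus weight and blood flow. Blood was drawn at the end of the thrombosis protocol for ex vivo aggregation. ID50 values derived; SEM reported.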

The structures appear in SMILES notation. Converted amounts (≈) assume the structure as drawn.

T1 sequence (P47900 whole entry): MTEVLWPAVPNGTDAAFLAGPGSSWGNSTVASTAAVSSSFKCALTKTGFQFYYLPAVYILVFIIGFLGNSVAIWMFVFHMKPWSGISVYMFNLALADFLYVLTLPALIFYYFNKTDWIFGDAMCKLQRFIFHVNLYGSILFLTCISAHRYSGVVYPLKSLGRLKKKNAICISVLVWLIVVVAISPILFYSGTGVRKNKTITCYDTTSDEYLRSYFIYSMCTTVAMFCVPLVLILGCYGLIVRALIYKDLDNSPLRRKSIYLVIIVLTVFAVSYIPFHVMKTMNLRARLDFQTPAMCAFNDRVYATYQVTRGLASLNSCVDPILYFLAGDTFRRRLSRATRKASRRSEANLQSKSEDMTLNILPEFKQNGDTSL

`CC(C)(C)CN1CCC2(CC1)CN(c1ccccc1NC(=O)Nc1ccc(OC(F)(F)F)cc1)c1c(O)ccc(Cl)c12`: the figures for the Stability in the series on Liver microsome [1] and in the series on Liver microsome [2] were 88% and 79%, respectively. In addition, the IC50 in the series on Platelet turned out to be 450 nM; on P2Y purinoceptor 1 [3] it was 0.04 nM.
Taken in the same sequence, the figures for `CC(C)(C)CN1CCC2(CC1)CN(c1ccccc1NC(=O)Nc1ccc(C(F)(F)F)cc1)c1c(O)ccc(Cl)c12` were 93%, 93%, 400 nM and 0.08 nM.
The like results for `CC(C)(C)CN1CCC2(CC1)CN(c1ccccc1NC(=O)Nc1ccc(OC(F)(F)F)cc1)c1c(O)ccc(C#N)c12` were, in that order, 51%, 59%, 1100 nM and 0.04 nM.
For the compound `CC(C)(C)CN1CCC2(CC1)CN(c1ccccc1NC(=O)Nc1ccc(OC(F)(F)F)cc1)c1ccc(O)cc12`, the IC50 at P2Y purinoceptor 1 [3] was > 150 nM.
In the case of `CN(C)S(=O)(=O)c1ccc(O)c2c1C1(CCN(CC(C)(C)C)CC1)CN2c1ccccc1NC(=O)Nc1ccc(OC(F)(F)F)cc1`, the Stability in the series on Liver microsome [1] was 75%; in the series on Liver microsome [2] it was 21%. Further, the IC50 with Platelet turned out to be 420 nM; at P2Y purinoceptor 1 [3] it was 0.13 nM.
For `CC(C)(C)CN1CCC2(CC1)CN(c1ccccc1NC(=O)Nc1ccc(OC(F)(F)F)cc1)c1c(O)cccc12`, the Ki at P2Y purinoceptor 1 [4] turned out to be 4 nM. Besides, the Stability entry in the series with Liver microsome [5] is on record as “Unstable”; in the series with Liver microsome [1] it was 87%; in the series with Liver microsome [2], 80%. The IC50 was 1600 nM with Platelet and 0.23 nM on P2Y purinoceptor 1 [3]. The compound further showed a solubility in series [6] of 30 µg/mL (≈ 52.8 µM).
`COC(=O)[C@H](c1ccccc1Cl)N1CCc2sccc2C1` [CLOPIDOGREL]: the “fold change (FC)” value worked out at 8.2 in the series on Rattus norvegicus [7] and 6.2 in the series with Rattus norvegicus [8]. Besides, in the series on Rattus norvegicus [9], the Activity came out at 67%.
On to `CC(C)(C)CN1CCC2(CC1)CN(c1ccccc1NC(=O)Nc1ccc(OC(F)(F)F)cc1)c1cc(O)ccc12`, for which the IC50 at P2Y purinoceptor 1 [3] was 4.6 nM.
